Experimental data from ChEMBL document CHEMBL5303300, “EUbOPEN Chemogenomics Library - Multiplex” (2023).
Where “and” joins values, the source holds several entries; their conditions need not be identical. Equal values may be shown once.

Assays:
[1] = system: Fibroblast; test: Multiplex assay against human fibroblast; format: toxicity, cell-based; conditions: number of replicates 2
In short: (§1)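 Phenotypes for tubulin, mitochondrial mass and membrane permeability are expressed as per cents of healthy-nucleus cells. Cells were stained live at seeding with Hoechst33342, BioTracker Green Microtubule Cytoskeleton Dye, MitoTracker Red and Annexin V Alexa Fluor 680, then imaged after compound addition on a CQ1 microscope at 37°C and 5% CO2. Machine-learning gating in CellPathfinder separated Hoechst high-intensity objects from normal cells, divided normal cells by nuclear state (healthy, pyknosed, fragmented) and divided pyknosed cells into mitotic or apoptotic.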

[2] = system: HEK-293T; test: Multiplex assay against HEK293T; format: toxicity, cell-based; conditions: human, number of replicates 2; in short: as §1
[3] = 12 h, 1 µM, compound concentration 1 uM
[4] = 12 h, 10 µM, compound concentration 10 uM
[5] = 24 h, 1 µM, compound concentration 1 uM
[6] = 24 h, 10 µM, compound concentration 10 uM
[7] = 48 h, 1 µM, compound concentration 1 uM
[8] = 48 h, 10 µM, compound concentration 10 uM

## Br.Oc1cc2c(cc1O)C(c1ccccc1)CNCC2 (stereo unspecified)
[1]; [3]
  Population Apoptotic (%): 86% and 44%
  Population Fragmented Nuclei (%): 18% and 16%
  Population Healthy Nuclei (%): 73%
  Population Hoechst High Intensity Objects (%): 0%
  Population Membrane Permeable-Phenotype (%): 5% and 4%
  Population Mitochondria Different-Phenotype (%): 0% and 1%
  Population Normal (%): 100% and 99%
  Population Pyknosed Nuclei (%): 8% and 10%
  Population Tubulin-Different-Phenotype (%): 7% and 6%
  Total Cell Count: 185 and 180
[1]; [4]
  Population Apoptotic (%): 76% and 66%
  Population Fragmented Nuclei (%): 13% and 12%
  Population Healthy Nuclei (%): 76% and 79%
  Population Hoechst High Intensity Objects (%): 0%
  Population Membrane Permeable-Phenotype (%): 2%
  Population Mitochondria Different-Phenotype (%): 0% and 4%
  Population Mitotic Cells (%): 23% and 33%
  Population Normal (%): 100%
  Population Pyknosed Nuclei (%): 9% and 8%
  Population Tubulin-Different-Phenotype (%): 15% and 11%
  Total Cell Count: 132 and 172
[1]; [5]
  Population Apoptotic (%): 31% and 66%
  Population Fragmented Nuclei (%): 18% and 16%
  Population Healthy Nuclei (%): 69% and 76%
  Population Hoechst High Intensity Objects (%): 0%
  Population Membrane Permeable-Phenotype (%): 6% and 4%
  Population Mitochondria Different-Phenotype (%): 0%
  Population Mitotic Cells (%): 68% and 33%
  Population Normal (%): 100%
  Population Pyknosed Nuclei (%): 11% and 6%
  Population Tubulin-Different-Phenotype (%): 6% and 2%
  Total Cell Count: 187 and 183
[1]; [6]
  Population Apoptotic (%): 80% and 50%
  Population Fragmented Nuclei (%): 12% and 13%
  Population Healthy Nuclei (%): 84% and 79%
  Population Hoechst High Intensity Objects (%): 0%
  Population Membrane Permeable-Phenotype (%): 1%
  Population Mitochondria Different-Phenotype (%): 0% and 1%
  Population Mitotic Cells (%): 20% and 50%
  Population Normal (%): 100%
  Population Pyknosed Nuclei (%): 3% and 7%
  Population Tubulin-Different-Phenotype (%): 9% and 13%
  Total Cell Count: 140 and 169
[1]; [7]
  Population Apoptotic (%): 90% and 54%
  Population Fragmented Nuclei (%): 18% and 14%
  Population Healthy Nuclei (%): 75% and 79%
  Population Hoechst High Intensity Objects (%): 0%
  Population Membrane Permeable-Phenotype (%): 2%
  Population Mitochondria Different-Phenotype (%): 0%
  Population Normal (%): 100%
  Population Pyknosed Nuclei (%): 5%
  Population Tubulin-Different-Phenotype (%): 4% and 3%
  Total Cell Count: 175 and 194
[1]; [8]
  Population Apoptotic (%): 25% and 42%
  Population Fragmented Nuclei (%): 19% and 17%
  Population Healthy Nuclei (%): 77% and 78%
  Population Hoechst High Intensity Objects (%): 0%
  Population Membrane Permeable-Phenotype (%): 0% and 1%
  Population Mitochondria Different-Phenotype (%): 0%
  Population Mitotic Cells (%): 75% and 57%
  Population Normal (%): 100%
  Population Pyknosed Nuclei (%): 2% and 3%
  Population Tubulin-Different-Phenotype (%): 10% and 9%
  Total Cell Count: 163 and 182
[2]; [3]
  Population Apoptotic (%): 30% and 41%
  Population Fragmented Nuclei (%): 5% and 3%
  Population Healthy Nuclei (%): 85%
  Population Hoechst High Intensity Objects (%): 6% and 4%
  Population Membrane Permeable-Phenotype (%): 4% and 2%
  Population Mitochondria Different-Phenotype (%): 9% and 10%
  Population Mitotic Cells (%): 69% and 58%
  Population Normal (%): 93% and 95%
  Population Pyknosed Nuclei (%): 9% and 10%
  Population Tubulin-Different-Phenotype (%): 45% and 42%
  Total Cell Count: 950 and 793
[2]; [4]
  Population Apoptotic (%): 36% and 47%
  Population Fragmented Nuclei (%): 4% and 3%
  Population Healthy Nuclei (%): 86% and 88%
  Population Hoechst High Intensity Objects (%): 7% and 5%
  Population Membrane Permeable-Phenotype (%): 2% and 0%
  Population Mitochondria Different-Phenotype (%): 12% and 21%
  Population Mitotic Cells (%): 63% and 52%
  Population Normal (%): 92% and 94%
  Population Pyknosed Nuclei (%): 8%
  Population Tubulin-Different-Phenotype (%): 51% and 55%
  Total Cell Count: 631 and 499
[2]; [5]
  Population Apoptotic (%): 20% and 36%
  Population Fragmented Nuclei (%): 6% and 5%
  Population Healthy Nuclei (%): 89%
  Population Hoechst High Intensity Objects (%): 8% and 9%
  Population Membrane Permeable-Phenotype (%): 3% and 2%
